These results are taken from ChEMBL document CHEMBL3243954 (J Med Chem, 1979).

Data set [1] has as its system Brain. The data set can be described thus: Drug uptake albino mouse brain at 10 mg equivalent of oxazepam/kg, iv after 12 mins measured per gm of tissue by thin-layer chromatography. It counts as ADME, organism-based. The note with it: in vivo, 0.2 h.
The test system of data set [2] is Brain. Put plainly: Drug uptake albino mouse brain at 10 mg equivalent of oxazepam/kg, iv after 1 min measured per gm of tissue by thin-layer chromatography. The data set is classed as ADME, organism-based. To be noted: in vivo.
The test system of data set [3] is Brain. The data set can be described thus: Drug uptake albino mouse brain at 10 mg equivalent of oxazepam/kg, iv after 3 mins measured per gm of tissue by thin-layer chromatography. The data set is classed as ADME, organism-based. The note with it: in vivo, 0.05 h.
The test system of data set [4] is Brain. The data set can be described thus: Drug uptake albino mouse brain at 10 mg equivalent of oxazepam/kg, iv after 6 mins measured per gm of tissue by thin-layer chromatography. To be noted: in vivo, 0.1 h. The data set is classed as ADME, organism-based.
Data set [5] relates to Brain. The data set can be described thus: Drug uptake albino mouse brain at 10 mg equivalent of oxazepam/kg, iv after 20 mins measured per gm of tissue by thin-layer chromatography. It counts as ADME, organism-based. The note with it: in vivo.
Data set [6] relates to Brain. The data set can be described thus: Drug uptake albino mouse brain at 10 mg equivalent of oxazepam/kg, iv after 40 mins measured per gm of tissue by thin-layer chromatography. It counts as ADME, organism-based. To be noted: in vivo.
Data set [7] can be described thus: Retardation factor, Rm of the compound by thin-layer chromatography. It counts as physicochemical.
Data set [8] deals with Brain. The data set can be described thus: Drug uptake albino mouse brain at 15 mg equivalent of oxazepam/kg, iv after 1 mins measured per gm of tissue by thin-layer chromatography. The data set is classed as ADME, organism-based. To be noted: in vivo.
Data set [9] has as its system Brain. Put plainly: Drug uptake albino mouse brain at 15 mg equivalent of oxazepam/kg, iv after 3 mins measured per gm of tissue by thin-layer chromatography. The data set is classed as ADME, organism-based. To be noted: in vivo, 0.05 h.
Data set [10] concerns Brain. The data set can be described thus: Drug uptake albino mouse brain at 15 mg equivalent of oxazepam/kg, iv after 12 mins measured per gm of tissue by thin-layer chromatography. The data set is classed as ADME, organism-based. The note with it: in vivo, 0.2 h.
Data set [11] relates to Brain. Put plainly: Drug uptake albino mouse brain at 15 mg equivalent of oxazepam/kg, iv after 20 mins measured per gm of tissue by thin-layer chromatography. The data set is classed as ADME, organism-based. The note with it: in vivo.
Data set [12] relates to Brain. The data set can be described thus: Drug uptake albino mouse brain at 15 mg equivalent of oxazepam/kg, iv after 40 mins measured per gm of tissue by thin-layer chromatography. The data set is classed as ADME, organism-based. The note with it: in vivo.
Data set [13] has as its system Brain. Put plainly: Drug uptake albino mouse brain at 15 mg equivalent of oxazepam/kg, iv after 90 mins measured per gm of tissue by thin-layer chromatography. It counts as ADME, organism-based. To be noted: in vivo, 1.5 h.
Data set [14] deals with Brain. The data set can be described thus: Drug uptake albino mouse brain at 15 mg equivalent of oxazepam/kg, iv after 180 mins measured per gm of tissue by thin-layer chromatography. The data set is classed as ADME, organism-based. The note with it: in vivo, 3 h.
In data set [15] the test system is Brain. Put plainly: Drug uptake albino mouse brain at 10 mg equivalent of oxazepam/kg, iv after 2 mins measured per gm of tissue by thin-layer chromatography. To be noted: in vivo. The data set is classed as ADME, organism-based.
Data set [16] concerns Brain. Put plainly: Drug uptake albino mouse brain at 10 mg equivalent of oxazepam/kg, iv after 5 mins measured per gm of tissue by thin-layer chromatography. To be noted: in vivo. It counts as ADME, organism-based.
For data set [17], the system named is Brain. Put plainly: Drug uptake albino mouse brain at 10 mg equivalent of oxazepam/kg, iv after 10 mins measured per gm of tissue by thin-layer chromatography. The data set is classed as ADME, organism-based. The note with it: in vivo.
Data set [18] concerns Brain. Put plainly: Drug uptake albino mouse brain at 10 mg equivalent of oxazepam/kg, iv after 30 mins measured per gm of tissue by thin-layer chromatography. To be noted: in vivo, 0.5 h. The data set is classed as ADME, organism-based.
Data set [19] has as its system Brain. Put plainly: Drug uptake albino mouse brain at 10 mg equivalent of oxazepam/kg, iv after 60 mins measured per gm of tissue by thin-layer chromatography. The note with it: in vivo, 1 h. It counts as ADME, organism-based.
The test system of data set [20] is Brain. Put plainly: Drug uptake albino mouse brain at 10 mg equivalent of oxazepam/kg, iv after 90 mins measured per gm of tissue by thin-layer chromatography. It counts as ADME, organism-based. To be noted: in vivo, 1.5 h.
Data set [21] relates to Brain. Put plainly: Drug uptake albino mouse brain at 10 mg equivalent of oxazepam/kg, iv after 120 mins measured per gm of tissue by thin-layer chromatography. The data set is classed as ADME, organism-based. To be noted: in vivo, 2 h.
The test system of data set [22] is Brain. The data set can be described thus: Drug uptake albino mouse brain at 10 mg equivalent of oxazepam/kg, iv after 240 mins measured per gm of tissue by thin-layer chromatography. To be noted: in vivo, 4 h. The data set is classed as ADME, organism-based.
Data set [23] relates to Brain. Put plainly: Drug uptake albino mouse brain at 5 mg equivalent of oxazepam/kg, iv after 5 mins measured per gm of tissue by thin-layer chromatography. The data set is classed as ADME, organism-based. The note with it: in vivo.
In data set [24] the test system is Brain. The data set can be described thus: Drug uptake albino mouse brain at 5 mg equivalent of oxazepam/kg, iv after 10 mins measured per gm of tissue by thin-layer chromatography. The data set is classed as ADME, organism-based. The note with it: in vivo.
Data set [25] has as its system Brain. Put plainly: Drug uptake albino mouse brain at 5 mg equivalent of oxazepam/kg, iv after 20 mins measured per gm of tissue by thin-layer chromatography. It counts as ADME, organism-based. To be noted: in vivo.
Data set [26] deals with Brain. Put plainly: Drug uptake albino mouse brain at 5 mg equivalent of oxazepam/kg, iv after 40 mins measured per gm of tissue by thin-layer chromatography. It counts as ADME, organism-based. To be noted: in vivo.
Data set [27] has as its system Brain. The data set can be described thus: Drug uptake albino mouse brain at 5 mg equivalent of oxazepam/kg, iv after 60 mins measured per gm of tissue by thin-layer chromatography. It counts as ADME, organism-based. To be noted: in vivo, 1 h.
The subject of data set [28] is Brain. Put plainly: Drug uptake albino mouse brain at 5 mg equivalent of oxazepam/kg, iv after 120 mins measured per gm of tissue by thin-layer chromatography. It counts as ADME, organism-based. The note with it: in vivo, 2 h.
Data set [29] concerns Brain. The data set can be described thus: Drug uptake albino mouse brain at 5 mg equivalent of oxazepam/kg, iv after 240 mins measured per gm of tissue by thin-layer chromatography. It counts as ADME, organism-based. To be noted: in vivo, 4 h.
Data set [30] deals with Brain. The data set can be described thus: Drug uptake albino mouse brain at 5 mg equivalent of oxazepam/kg, iv after 2 mins measured per gm of tissue by thin-layer chromatography. The data set is classed as ADME, organism-based. To be noted: in vivo.
In data set [31] the test system is Brain. The data set can be described thus: Drug uptake albino mouse brain at 5 mg equivalent of oxazepam/kg, iv after 6 mins measured per gm of tissue by thin-layer chromatography. The data set is classed as ADME, organism-based. To be noted: in vivo, 0.1 h.
For data set [32], the system named is Brain. The data set can be described thus: Drug uptake albino mouse brain at 5 mg equivalent of oxazepam/kg, iv after 30 mins measured per gm of tissue by thin-layer chromatography. To be noted: in vivo, 0.5 h. It counts as ADME, organism-based.
Data set [33] deals with Brain. The data set can be described thus: Drug uptake albino mouse brain at 5 mg equivalent of oxazepam/kg, iv after 1 min measured per gm of tissue by thin-layer chromatography. It counts as ADME, organism-based. To be noted: in vivo.
Data set [34] deals with Brain. The data set can be described thus: Drug uptake albino mouse brain at 5 mg equivalent of oxazepam/kg, iv after 3 mins measured per gm of tissue by thin-layer chromatography. The data set is classed as ADME, organism-based. The note with it: in vivo, 0.05 h.
For data set [35], the system named is Liver. The data set can be described thus: Drug metabolism in albino mouse liver assessed as total metabolite concentration at 5 mg equivalent of oxazepam/kg, iv after 1 min by thin layer chromatography. It counts as ADME, organism-based. To be noted: in vivo. An outline of the steps: (§1)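 Liver was dried and its total radioactivity, the sum of metabolites, was measured on a carbon-tritium analyzer. Values are means of four mice (±SE).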

Data set [36] concerns Liver. The data set can be described thus: Drug metabolism in albino mouse liver assessed as total metabolite concentration at 5 mg equivalent of oxazepam/kg, iv after 3 mins by thin layer chromatography. It counts as ADME, organism-based. The note with it: in vivo, 0.05 h. The essentials:
as §1

The subject of data set [37] is Liver. The data set can be described thus: Drug metabolism in albino mouse liver assessed as total metabolite concentration at 5 mg equivalent of oxazepam/kg, iv after 5 mins by thin layer chromatography. It counts as ADME, organism-based. The note with it: in vivo. An outline of the steps: as §1
The subject of data set [38] is Liver. The data set can be described thus: Drug metabolism in albino mouse liver assessed as total metabolite concentration at 5 mg equivalent of oxazepam/kg, iv after 10 mins by thin layer chromatography. To be noted: in vivo. It counts as ADME, organism-based. An outline of the steps: as §1

For `CCC(=O)OC1N=C(c2ccccc2)c2cc(Cl)ccc2N[14C]1=O` (centres undefined), the Drug uptake in the data set with Brain [1] was 30.8 nmol; in the data set with Brain [2], 12.6 nmol; in the data set with Brain [3], 17.5 nmol; in the data set with Brain [4] it was 24.2 nmol; in the data set on Brain [5] it was 41.7 nmol; in the data set on Brain [6] it was 33 nmol. Also, the Rm in data set [7] is given as -0.03.

As for `CCCC(=O)OC1N=C(c2ccccc2)c2cc(Cl)ccc2N[14C]1=O` (centres undefined), the Rm in data set [7] amounted to 0.17. The Drug uptake with Brain [8] is 16.6 nmol; with Brain [9], 17.3 nmol; in the data set on Brain [10] it was 19 nmol; with Brain [11], 25.9 nmol; in the data set with Brain [12] it was 32 nmol; in the data set on Brain [13], 38.2 nmol. For the same compound, the Drug uptake in the data set on Brain [14] amounted to 22.6 nmol.

As for `CCC(CC)C(=O)OC1N=C(c2ccccc2)c2cc(Cl)ccc2N[14C]1=O` (centres undefined), the Drug uptake is 0.8 nmol in the data set on Brain [15]; 2 nmol in the data set on Brain [16]; 4.8 nmol in the data set with Brain [17]; 7.8 nmol with Brain [5]; 12.1 nmol in the data set with Brain [18]; 18 nmol in the data set on Brain [6]. Further, the Drug uptake is given as 23.1 nmol in the data set with Brain [19], 20.9 nmol in the data set with Brain [20], 20 nmol in the data set with Brain [21] and 13.5 nmol with Brain [22]. The Rm in data set [7] is given as 0.46.

As for `CC(C)C(=O)OC1N=C(c2ccccc2)c2cc(Cl)ccc2N[14C]1=O` (centres undefined), the Drug uptake was determined as 5.7 nmol with Brain [23]; 8.9 nmol with Brain [24]; 9.3 nmol in the data set with Brain [25]; 11.6 nmol in the data set with Brain [26]; 10.8 nmol in the data set with Brain [27]; 5.9 nmol in the data set with Brain [28]. In addition, the Drug uptake in the data set on Brain [29] is recorded as 3.8 nmol; in the data set with Brain [30] it was 3.1 nmol. For the same compound, the Rm in data set [7] stood at 0.12.

`COC(=O)CCC(=O)OC1N=C(c2ccccc2)c2cc(Cl)ccc2N[14C]1=O` (centres undefined): the Drug uptake is recorded as 9.8 nmol with Brain [27], 3.8 nmol in the data set with Brain [31], 10.8 nmol with Brain [32] and 0.8 nmol in the data set on Brain [33]. Moreover, the Rm in data set [7] is -0.03.

`O=C(CCCc1ccccc1)OC1N=C(c2ccccc2)c2cc(Cl)ccc2N[14C]1=O` (centres undefined): the Drug uptake was determined as 0.9 nmol in the data set on Brain [34]; 0.8 nmol in the data set with Brain [23]; 2.9 nmol in the data set with Brain [24]; 6.5 nmol in the data set on Brain [25]; 9.5 nmol in the data set on Brain [26]; 9.6 nmol in the data set on Brain [27]. For the same compound, the Drug uptake worked out at 15.1 nmol in the data set on Brain [28], 12.2 nmol in the data set with Brain [29] and 0.4 nmol in the data set on Brain [33]. For the same compound, the Drug metabolism is reported as 80.7 nmol/g in the data set with Liver [35], 85.9 nmol/g in the data set with Liver [36], 82.3 nmol/g with Liver [37] and 40.4 nmol/g in the data set on Liver [38]. Further, the Rm in data set [7] stood at 0.65.
